Measurements: ChEMBL document CHEMBL3853340, “Dihydropyrimidinones and -thiones with improved activity against human polyomavirus family members” (Bioorg Med Chem Lett, 2016)
pEC50: −log10 of the molar value.

Assays:
[1] = target: Large T antigen (Simian virus 40) (UniProt P03070); assay: Inhibition of ATPase activity of SV40 T antigen expressed in baculovirus at 10 uM by antibody affinity chromatography relative to control; conditions: Betapolyomavirus macacae
How it was run: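 Purified T antigen ATPase activity measured with test agent at a final concentration of 10 μM. Activity was normalized to reactions with no compound but an equal amount of DMSO. Values are the means of three independent experiments.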

Homo sapiens [2] = species: Homo sapiens; assay: Inhibition of human Hsp70 expressed in Escherichia coli BL21(DE3) assessed as suppression of ATPase activity at 100 uM after 60 mins by TLC based steady state ATPase assay relative to control
How it was run: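 Hsp70 ATPase activity measured without cochaperone. Activity was normalized to reactions with no compound but an equal amount of DMSO. Values are the means of three independent experiments.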

[3] = Cytotoxicity against BK polyomavirus Gardner infected-human HFF cells assessed as reduction in cell viability after 7 days by cell titer-glo assay; format: toxicity, cell-based; conditions: for CC50 at 168 h: HFF cells infected with BK polyomavirus Gardner; for CC50: hff, 168 h
How it was run: (§1)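 BK virus replication and viability measured in human foreskin fibroblasts. EC50 is the concentration giving 50% activity. CC50 is the concentration killing 50% of viable cells. Values come from two independent experiments.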

JC polyomavirus = assay: Antiviral activity against JC polyomavirus MAD-4 infected in grivet COS7 cells assessed as reduction in DNA copy number after 7 days by PCR analysis; format: functional, cell-based; conditions: MAD-4, COS-7, 168 h
How it was run: (§2)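 JC virus replication and viability measured in COS7 green monkey kidney cells. EC50 is the concentration giving 50% activity. CC50 is the concentration killing 50% of viable cells. Values come from two independent experiments.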

BK polyomavirus = assay: Antiviral activity against BK polyomavirus Gardner infected in human HFF cells assessed as reduction in DNA copy number after 7 days by PCR analysis; format: functional, cell-based; conditions: Betapolyomavirus hominis, 168 h; how it was run: as §1
Homo sapiens [4] = assay: Inhibition of human Hsp70 expressed in Escherichia coli BL21(DE3) assessed as suppression of Hdj2-activated ATPase activity at 100 uM dosed 15 mins after Hsp70 and Hdj2 pre-incubation and measured after 60 mins by TLC based steady state ATPase assay relative to control
How it was run: (§3)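 Hsp70 ATPase activity measured with Hdj2 (Hsp40) at a 1:0.5 Hsp70:Hsp40 molar ratio. Activity was normalized to DMSO-matched reactions lacking compound. Values are the means of three independent experiments.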

[5] = Cytotoxicity against JC polyomavirus MAD-4 infected grivet COS7 cells assessed as reduction in cell viability after 7 days by cell titer-glo assay; format: toxicity, cell-based; conditions: chlorocebus aethiops, cos-7, 168 h; how it was run: as §2
[6] = Cytotoxicity against human RMS13 cells assessed as cell growth inhibition after 24 hrs by cell titer-glo assay; format: toxicity, cell-based
How it was run: (§4)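 Growth of MCF7 breast cancer cells and RMS13 rhabdomyosarcoma cells measured in the presence of compound. Values are the means ± SD of 2 independent experiments, each run in triplicate.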

Homo sapiens [7] = assay: Activation of human Hsp70 expressed in Escherichia coli BL21(DE3) assessed as stimulation of Hdj2-activated ATPase activity at 100 uM dosed 15 mins after Hsp70 and Hdj2 pre-incubation and measured after 60 mins by TLC based steady state ATPase assay relative to control; how it was run: as §3
[8] = Cytotoxicity against human MCF7 cells assessed as cell growth inhibition after 48 hrs by cell titer-glo assay; format: toxicity, cell-based; how it was run: as §4
[9] = Specificity index, ratio of CC50 for grivet COS7 cells to EC50 for JC polyomavirus MAD-4 infected in grivet COS7 cells; set-up: species or system COS-7
[10] = Distribution coefficient, logD of the compound; format: physicochemical; conditions: octanol/water
[11] = Partition coefficient, logP of the compound; format: physicochemical; conditions: octanol/water

Chain of Large T antigen (Simian virus 40) (P03070 whole entry): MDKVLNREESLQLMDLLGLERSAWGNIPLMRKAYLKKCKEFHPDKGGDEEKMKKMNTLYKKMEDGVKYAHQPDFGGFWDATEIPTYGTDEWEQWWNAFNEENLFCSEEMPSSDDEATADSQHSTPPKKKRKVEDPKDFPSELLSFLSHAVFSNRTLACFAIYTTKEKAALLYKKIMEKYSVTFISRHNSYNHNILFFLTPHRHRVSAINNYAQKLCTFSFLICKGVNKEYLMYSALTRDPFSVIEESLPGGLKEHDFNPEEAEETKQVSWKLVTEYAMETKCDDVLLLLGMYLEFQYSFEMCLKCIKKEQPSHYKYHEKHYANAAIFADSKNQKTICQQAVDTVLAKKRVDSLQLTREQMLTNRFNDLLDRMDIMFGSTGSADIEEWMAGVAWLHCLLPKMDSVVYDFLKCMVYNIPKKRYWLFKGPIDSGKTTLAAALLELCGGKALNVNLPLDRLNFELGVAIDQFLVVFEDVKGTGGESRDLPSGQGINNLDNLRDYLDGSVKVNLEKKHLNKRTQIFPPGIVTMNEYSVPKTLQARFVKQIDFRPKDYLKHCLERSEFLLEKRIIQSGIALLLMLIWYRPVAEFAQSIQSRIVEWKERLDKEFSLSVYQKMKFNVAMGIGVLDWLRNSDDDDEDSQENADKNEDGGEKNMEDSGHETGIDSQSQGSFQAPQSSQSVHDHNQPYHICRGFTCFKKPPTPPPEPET

fold change (FC) [1]	fold change (FC) (Homo sapiens [2])	SMILES	fold change (FC) (Homo sapiens [4])	GI50 at 24 h [6] [µM]	GI50 at 48 h [8] [µM]	other results
7.5	1.3	CC1=C(C(=O)OCc2ccccc2)C(c2ccc(-c3ccccc3C)cc2)N(Cc2ccc(-c3nnn[nH]3)cc2)C(=S)N1 (stereo not given)	4.8	62	–	–
2	–	CC1=C(C(=O)OCc2ccccc2)C(c2ccc(-c3ccccc3)cc2)NC(=O)N1Cc1ccc(-c2nnn[nH]2)cc1 (stereo not given)	5	96	160	–
2.3	1.2	CC1=C(C(=O)OCc2ccccc2)C(c2ccc(-c3ccccc3)cc2)N(Cc2ccc(-c3nnn[nH]3)cc2)C(=O)N1 (stereo not given)	5	–	–	–
2.1	–	CC1=C(C(=O)OCc2ccccc2)C(c2ccc(-c3ccccc3)cc2)NC(=S)N1CCCCCc1nnn[nH]1 (stereo not given)	1.7	110	–	–
5.5	1.4	CC1=C(C(=O)OCc2ccccc2)C(c2ccc(-c3ccccc3)cc2)NC(=S)N1Cc1ccc(-c2nnn[nH]2)cc1 (stereo not given)	4.5	87	140	–
2.1	1.4	CC1=C(C(=O)OCc2ccccc2)C(c2ccc(-c3ccccc3C)cc2)NC(=O)N1CCCCCc1nnn[nH]1 (stereo not given)	3	100	72	–
7.7	–	CC1=C(C(=O)OCc2ccccc2)C(c2ccc(-c3ccccc3C)cc2)NC(=S)N1Cc1ccc(-c2nnn[nH]2)cc1 (stereo not given)	3.7	68	160	–
1.6	–	CC1=C(C(=O)OCc2ccccc2)C(c2ccc(-c3ccccc3)cc2)N(CCCCCC(=O)O)C(=S)N1 (stereo not given)	–	110	–	–

Second part, the molecule before the results:

SMILES	fold change (FC) [1]	fold change (FC) (Homo sapiens [2])	fold change (FC) (Homo sapiens [4])	GI50 at 24 h [6] [µM]	GI50 at 48 h [8] [µM]	other results
CC1=C(C(=O)OCc2ccccc2)C(c2ccc(-c3ccccc3)cc2)NC(=O)N1CCCCCc1nnn[nH]1 (stereo not given)	1.4	1.2	1.3	–	–	CC50 at 168 h [3]: > 67 µM; pEC50 (JC polyomavirus): 5.46; pEC50 (BK polyomavirus): 5.41; CC50 [5]: 24 µM
CC1=C(C(=O)OCc2ccccc2)C(c2ccc(-c3ccccc3C)cc2)NC(=S)N1CCCCCc1nnn[nH]1 (stereo not given)	4.7	–	2.5	100	–	–
CC1=C(C(=O)OCc2ccccc2)C(c2ccc(-c3ccccc3)cc2)NC(=O)N1CCCCCC(=O)O (stereo not given)	1.5	–	–	120	–	fold change (FC) (Homo sapiens [7]): 1.5
Nc1ccn(C[C@@H](CO)OCP(=O)(O)O)c(=O)n1.O.O [CIDOFOVIR]	–	–	–	–	–	Ratio CC50/EC50 [9]: 24; CC50 at 168 h [3]: > 100 µM; pEC50 (JC polyomavirus): 5.70; pEC50 (BK polyomavirus): 5.96; CC50 [5]: 49 µM
CC1=C(C(=O)OCc2ccccc2)C(c2ccc(-c3ccccc3)cc2)N(Cc2ccc(-c3nnn[nH]3)cc2)C(=S)N1 (stereo not given)	4.5	1.7	5.3	72	110	logD [10]: 4.8; Ratio CC50/EC50 [9]: 23; CC50 [3]: 17 µM; pEC50 (JC polyomavirus): 6.12; pEC50 (BK polyomavirus): 5.74; logP [11]: 6.4; CC50 [5]: 18 µM
CC1=C(C(=O)OCc2ccccc2)C(c2ccc(-c3ccccc3C)cc2)NC(=O)N1Cc1ccc(-c2nnn[nH]2)cc1 (stereo not given)	–	–	–	73	140	CC50 [3]: 20 µM; pEC50 (JC polyomavirus): 5.38; pEC50 (BK polyomavirus): 5.77; CC50 [5]: 21 µM
CCCCCCN(C(=O)CCCCCN1C(=O)NC(c2ccc(-c3ccccc3)cc2)C(C(=O)OCc2ccccc2)=C1C)C(C(=O)NCCCC)c1ccc(OCC(=O)OC)c(C(=O)OC)c1 (stereo not given)	–	–	–	13	6	–
CC1=C(C(=O)OCc2ccccc2)C(c2ccc(-c3ccccc3)cc2)NC(=S)N1CCCCCC(=O)O (stereo not given)	1.5	–	–	100	–	–
